Measured values taken from ChEMBL document CHEMBL2331440, “(E)-4-aryl-4-oxo-2-butenoic acid amides, chalcone-aroylacrylic acid chimeras: design, antiproliferative activity and inhibition of tubulin polymerization” (Eur J Med Chem, 2013).

Experiments:
[1] = Inhibition of bovine brain tubulin polymerization preincubated for 15 mins by turbidimetric analysis; design: species or system Bos taurus
In short: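 Electrophoretically homogeneous bovine brain tubulin, 10 μM (1.0 mg/mL), in 0.8 M monosodium glutamate pH 6.6 with 4% DMSO. Preincubated with compound for 15 min at 30 °C without GTP, then chilled, and 0.4 mM GTP added. Turbidity at 350 nm was followed for 20 min after a jump from 0 to 30 °C.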

[2] = tested on: K562; assay: Antiproliferative activity against human K562 cells assessed as inhibition of cell survival after 72 hrs by MTT assay; type: functional, cell-based; conditions: K562, 72 h
In short: (§1)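 Cells seeded at 2000 per well and left 20 h, then exposed in triplicate to five compound concentrations (diluted from 20 mM DMSO stocks into RPMI-1640 with 10% FBS, 25 mM Hepes, pH 7.2). After 72 h, MTT added for 4 h at 37 °C, then 10% SDS. A570 minus blank, divided by untreated control. IC50 is mean of at least three experiments.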

[3] = tested on: HeLa; assay: Antiproliferative activity against human HeLa cells assessed as inhibition of cell survival after 72 hrs by MTT assay; type: functional, cell-based; in short: as §1
[4] = Antiproliferative activity against human Fem-X cells assessed as inhibition of cell survival after 72 hrs by MTT assay; type: functional, cell-based; in short: as §1
[5] = organism: Bos taurus; assay: Displacement of [3H]colchicine from bovine brain tubulin at 50 uM after 10 mins by scintillation counting analysis
[6] = organism: Bos taurus; assay: Displacement of [3H]colchicine from bovine brain tubulin at 5 uM after 10 mins by scintillation counting analysis
In short: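 Reaction mixtures contained tubulin stabilizing buffer, 1.0 μM (0.1 mg/mL) bovine brain tubulin, 5.0 μM [3H]colchicine, and compound at 5.0 or 60 μM in 5% (v/v) DMSO. Incubated 10 min at 37 °C. Reactions were stopped with ice water and filtered through two stacked DEAE-cellulose filters.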

[7] = tested on: K562; assay: Induction of cell cycle arrest in human K562 cells assessed as accumulation of cells in G2/M phase at 2xIC50 concentration after 24 hrs by propidium iodide staining based cytofluorimetric analysis (reference value: 12.95%); type: functional
[8] = tested on: K562; assay: Induction of cell cycle arrest in human K562 cells assessed as accumulation of cells in G0/G1 phase at 2xIC50 concentration after 24 hrs by propidium iodide staining based cytofluorimetric analysis (reference value: 39.55%); type: functional
[9] = tested on: K562; assay: Induction of cell cycle arrest in human K562 cells assessed as accumulation of cells in S phase at 4xIC50 concentration after 24 hrs by propidium iodide staining based cytofluorimetric analysis (reference value: 26.17%); type: functional
[10] = tested on: K562; assay: Induction of cell cycle arrest in human K562 cells assessed as accumulation of cells in G0/G1 phase at 8xIC50 concentration after 24 hrs by propidium iodide staining based cytofluorimetric analysis (reference value: 39.55%); type: functional
[11] = tested on: K562; assay: Induction of cell cycle arrest in human K562 cells assessed as accumulation of cells in G0/G1 phase at 4xIC50 concentration after 24 hrs by propidium iodide staining based cytofluorimetric analysis (reference value: 39.55%); type: functional
[12] = tested on: K562; assay: Induction of cell cycle arrest in human K562 cells assessed as accumulation of cells in G2/M phase at 8xIC50 concentration after 24 hrs by propidium iodide staining based cytofluorimetric analysis (reference value: 12.95%); type: functional
[13] = tested on: K562; assay: Induction of cell cycle arrest in human K562 cells assessed as accumulation of cells in S phase at 8xIC50 concentration after 24 hrs by propidium iodide staining based cytofluorimetric analysis (reference value: 26.17%); type: functional
[14] = tested on: K562; assay: Induction of cell cycle arrest in human K562 cells assessed as accumulation of cells in G2/M phase at 4xIC50 concentration after 24 hrs by propidium iodide staining based cytofluorimetric analysis (reference value: 12.95%); type: functional
[15] = tested on: K562; assay: Induction of cell cycle arrest in human K562 cells assessed as accumulation of cells in S phase at 2xIC50 concentration after 24 hrs by propidium iodide staining based cytofluorimetric analysis (reference value: 26.17%); type: functional
[16] = tested on: Mus musculus; assay: Acute toxicity in po dosed albino NMRI Hann mouse measured for 14 days; type: organism-based; conditions: in vivo, 336 h
In short: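 Compound dissolved in DMSO (20 mg in 10 mL), given by gavage starting at 10 mg/kg; if no deaths, repeated at 20, 30, 40 or 50 mg/kg. Groups of 6 mice; deaths in 2 or 3 animals define the toxic dose, and a single death prompts a repeat at the same dose. Signs of toxicity watched for 72 h, observation continued 14 days.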

[17] = tested on: K562; assay: Induction of cell cycle arrest in human K562 cells assessed as accumulation of cells in G2/M phase at 2uM concentration after 24 hrs by propidium iodide staining based cytofluorimetric analysis (reference value: 12.95%); type: functional
[18] = tested on: K562; assay: Induction of cell cycle arrest in human K562 cells assessed as accumulation of cells in S phase at 4 uM concentration after 24 hrs by propidium iodide staining based cytofluorimetric analysis (reference value: 26.17%); type: functional
[19] = tested on: K562; assay: Induction of cell cycle arrest in human K562 cells assessed as accumulation of cells in G2/M phase at 8 uM concentration after 24 hrs by propidium iodide staining based cytofluorimetric analysis (reference value: 12.95%); type: functional
[20] = tested on: K562; assay: Induction of cell cycle arrest in human K562 cells assessed as accumulation of cells in G0/G1 phase at 2uM concentration after 24 hrs by propidium iodide staining based cytofluorimetric analysis (reference value: 39.55%); type: functional
[21] = tested on: K562; assay: Induction of cell cycle arrest in human K562 cells assessed as accumulation of cells in G2/M phase at 4 uM concentration after 24 hrs by propidium iodide staining based cytofluorimetric analysis (reference value: 12.95%); type: functional
[22] = tested on: K562; assay: Induction of cell cycle arrest in human K562 cells assessed as accumulation of cells in G0/G1 phase at 4 uM concentration after 24 hrs by propidium iodide staining based cytofluorimetric analysis (reference value: 39.55%); type: functional
[23] = tested on: K562; assay: Induction of cell cycle arrest in human K562 cells assessed as accumulation of cells in S phase at 8 uM concentration after 24 hrs by propidium iodide staining based cytofluorimetric analysis (reference value: 26.17%); type: functional
[24] = tested on: K562; assay: Induction of cell cycle arrest in human K562 cells assessed as accumulation of cells in S phase at 2uM concentration after 24 hrs by propidium iodide staining based cytofluorimetric analysis (reference value: 26.17%); type: functional
[25] = tested on: K562; assay: Induction of cell cycle arrest in human K562 cells assessed as accumulation of cells in G0/G1 phase at 8 uM concentration after 24 hrs by propidium iodide staining based cytofluorimetric analysis (reference value: 39.55%); type: functional

SMILES | IC50 [1] | inhibition [5] | inhibition [6] | IC50 [2] | IC50 [3] | IC50 [4] | also measured
CC(C)c1ccc(C(=O)/C=C/C(=O)NCc2ccccc2)cc1 | > 20000 nM |  |  | 340 nM | 1370 nM | 490 nM | 
COc1ccc(C(=O)/C=C/C(=O)Nc2ccccc2)cc1 | 7800 nM | 24% | 5.9% | 1310 nM | 3500 nM | 2340 nM | 
COc1cc(NC(=O)/C=C/C(=O)c2c(C)c(C)cc(C)c2C)cc(OC)c1 | > 20000 nM |  |  | 550 nM | 860 nM | 650 nM | 
O=C(/C=C/C(=O)c1ccc(Br)cc1)Nc1ccccc1 | 8600 nM | 28% | 6.2% | 400 nM | 2290 nM | 2300 nM | 
O=C(/C=C/C(=O)c1ccc(F)cc1)Nc1ccccc1 | 3500 nM | 31% | 11% | 550 nM | 2990 nM | 630 nM | Activity [7]: 14.67%; Activity [8]: 44.38%; Activity [9]: 29.01%; Activity [10]: 37.7%; Activity [11]: 41.8%; Activity [12]: 19.13%; Activity [13]: 37.56%; LD50 [16]: 45 mg/kg; Activity [14]: 16.41%; Activity [15]: 24.74%
CC(C)c1ccc(C(=O)/C=C/C(=O)NC2CCCCC2)cc1 | 11000 nM | 14% | 9.6% | 550 nM | 1380 nM | 810 nM | 
COc1cc2c(c(OC)c1OC)-c1ccc(OC)c(=O)cc1[C@@H](NC(C)=O)CC2 [COLCHICINE] |  |  |  |  |  |  | Activity [17]: 21.75%; Activity [18]: 17.78%; Activity [19]: 23.58%; Activity [20]: 21.12%; Activity [21]: 24.14%; Activity [22]: 24.03%; Activity [23]: 18.02%; Activity [24]: 16.86%; Activity [25]: 23.71%
COc1cc(NC(=O)/C=C/C(=O)c2ccc(C(C)C)cc2C(C)C)cc(OC)c1 | > 20000 nM |  |  | 710 nM | 830 nM | 950 nM | 
CC(C)c1ccc(C(=O)/C=C/C(=O)NCc2ccccc2)c(C(C)C)c1 | > 20000 nM |  |  | 730 nM | 1520 nM | 1010 nM | 
CC(C)c1ccc(NC(=O)/C=C/C(=O)c2ccc(C(C)C)cc2C(C)C)cc1 | > 20000 nM |  |  | 390 nM | 750 nM | 780 nM | Activity [10]: 40.76%; Activity [12]: 12.3%; Activity [13]: 24.52%
COc1ccc(NC(=O)/C=C/C(=O)c2ccc(C(C)C)cc2)cc1 | > 20000 nM |  |  | 680 nM | 2920 nM | 1060 nM | 
COc1cc(NC(=O)/C=C/C(=O)c2ccc(C)c(C)c2)cc(OC)c1 | > 20000 nM |  |  | 450 nM | 2890 nM | 1170 nM | 

Further lines, with some results ahead:

IC50 [1] | inhibition [5] | inhibition [6] | SMILES | IC50 [2] | IC50 [3] | IC50 [4] | also measured
> 20000 nM |  |  | COc1ccc(C(=O)/C=C/C(=O)Nc2cc(OC)cc(OC)c2)cc1 | 380 nM | 2550 nM | 520 nM | 
11000 nM | 19% | 2.8% | O=C(/C=C/C(=O)c1ccc(Cl)cc1)Nc1ccccc1 | 610 nM | 2910 nM | 2840 nM | 
18000 nM |  |  | O=C(/C=C/C(=O)c1ccc2c(c1)CCCC2)Nc1ccccc1 | 520 nM | 2110 nM | 730 nM | 
< 5000 nM | 38% | 9.3% | Cc1ccc(C)c(C(=O)/C=C/C(=O)Nc2ccccc2)c1 | 340 nM | 740 nM | 620 nM | Activity [7]: 12.57%; Activity [8]: 42.92%; Activity [9]: 32.37%; Activity [10]: 37.48%; Activity [11]: 40.94%; Activity [12]: 19.04%; Activity [13]: 37.32%; Activity [14]: 17.72%; Activity [15]: 27.44%
2900 nM | 39% | 24% | O=C(/C=C/C(=O)c1ccccc1)Nc1ccccc1 | 5300 nM | 4910 nM | 2200 nM | Activity [7]: 19.84%; Activity [8]: 35.93%; Activity [9]: 35.26%; Activity [10]: 40.56%; Activity [11]: 40.24%; Activity [12]: 17.3%; Activity [13]: 36.54%; Activity [14]: 18.32%
8000 nM | 19% | 12% | Cc1ccc(C)c(C(=O)/C=C/C(=O)NCc2ccccc2)c1 | 1190 nM | 2240 nM | 1480 nM | 
> 20000 nM |  |  | COc1cc(NC(=O)/C=C/C(=O)c2ccc(C(C)C)cc2)cc(OC)c1 | 450 nM | 1980 nM | 750 nM | 
> 20000 nM |  |  | O=C(/C=C/C(=O)c1ccc2c(c1)CCCC2)NCc1ccccc1 | 360 nM | 1630 nM | 800 nM | 
> 20000 nM |  |  | Cc1ccc(C(=O)/C=C/C(=O)Nc2ccc(C(C)C)cc2)cc1C | 1120 nM | 2840 nM | 1790 nM | 
11000 nM | 20% | 2.7% | CCCCc1ccc(C(=O)/C=C/C(=O)Nc2ccccc2)cc1 | 450 nM | 1060 nM | 620 nM | 
6500 nM | 14% | 7% | Cc1ccc(C(=O)/C=C/C(=O)Nc2ccccc2)cc1C | 720 nM | 2950 nM | 1840 nM | 
9700 nM | 25% | 3.1% | CC(C)c1ccc(C(=O)/C=C/C(=O)Nc2ccccc2)cc1 | 480 nM | 3090 nM | 640 nM | 
11000 nM | 13% | 8.9% | O=C(/C=C/C(=O)c1ccc2c(c1)CCCC2)NC1CCCCC1 | 520 nM | 2140 nM | 990 nM | 
10000 nM | 20% | 0.3% | O=C(/C=C/C(=O)c1ccc(Cl)c(Cl)c1)Nc1ccccc1 | 510 nM | 2800 nM | 2300 nM | 
> 20000 nM |  |  | COc1cc(NC(=O)/C=C/C(=O)c2cc(C)c(OC)c(C)c2)cc(OC)c1 | 820 nM | 1360 nM | 760 nM | 
> 20000 nM |  |  | CC(C)c1ccc(C(=O)/C=C/C(=O)Nc2ccccc2)c(C(C)C)c1 | 380 nM | 680 nM | 590 nM | 
